# Laboratory results taken from ChEMBL document CHEMBL1158390, “Photo-inducible cytotoxic and clastogenic activities of 3,6-di-substituted acridines obtained by acylation of proflavine” (Eur J Med Chem, 2009).
# Activity calls are given as the source filed them. The calls are words filed in the database; no cut-off is given here.
# Tests used:
# [1] = Phototoxicity in normal human keratinocytes after 24 hrs of UV irradiation by WST1 assay; type: cell-based; conditions: Keratinocyte, light or radiation study
# CHO [2] = assay: Phototoxicity in transformed CHO cells after 24 hrs incubation in dark by WST1 assay; type: functional, cell-based; conditions: Cricetulus griseus, light or radiation study
# Procedure, shortened: (§1)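 CHO cells (50,000/well, McCoy's 5A with 10% FCS) grown 24 h, then dosed with a concentration range in duplicate (DMSO under 0.5% final). Either kept dark or irradiated at once (4.5 J/cm²: 0.36 UVA plus 4.14 visible, 750 W m⁻²), then 24 h at 37 °C. After PBS washes, 20 min with WST1 and absorbance read at 450 nm. IC50 is the 50% drop versus control.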
# CHO-K1 [3] = assay: Clastogenic activity in CHOK1 cells assessed as lowest drug concentration required to increase number of micronucleated cells after 3 hrs incubation in dark by micronucleus assay; type: functional, Cricetulus griseus
# Procedure, shortened: (§2)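 CHO-K1 cells (50,000, chamber slides) grown 24 h, then dosed with a concentration range in duplicate, either kept dark or irradiated at once (4.5 J/cm², 1 min, 320–800 nm, 750 W m⁻², samples held at 4 °C). Exposure 3 h at 37 °C, then 5 μg/mL cytochalasin B for 24 h. Methanol fixation, Giemsa staining, 2000 binucleated cells per concentration scored at doses giving under 50% toxicity. χ² test against control. MCC is the lowest concentration giving a significant increase.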
# CHO [4] = assay: Phototoxicity in transformed CHO cells after 24 hrs of UV irradiation by WST1 assay; type: functional, cell-based; conditions: Cricetulus griseus, light or radiation study; procedure, shortened: as §1
# CHO-K1 [5] = assay: Clastogenic activity in CHOK1 cells assessed as lowest drug concentration required to increase number of micronucleated cells after 3 hrs of UV irradiation by micronucleus assay; type: functional, Cricetulus griseus; procedure, shortened: as §2
# [6] = Phototoxicity in normal human keratinocytes after 24 hrs incubation in dark by WST1 assay; type: cell-based; conditions: Keratinocyte, light or radiation study
# CHO [7] = assay: Ratio of IC50 for transformed CHO cells incubated in dark to IC50 for transformed CHO cells incubated under UV irradiation; type: functional, Cricetulus griseus
# [8] = Ratio of IC50 for normal human keratinocytes incubated in dark to IC50 for normal human keratinocytes incubated under UV irradiation; type: cell-based, Keratinocyte; conditions: read-out: Ratio IC50
# CHO-K1 [9] = assay: Clastogenic activity in CHOK1 cells assessed as induction of chromosomal mutation and misaggregation at 15 uM incubated in dark for 3 hrs by micronucleus assay in presence of protective antioxidant mannitol treated 2 hrs before compound addition; type: functional, cell-based; conditions: Cricetulus griseus
# Procedure, shortened: (§3)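 CHO-K1 cells (50,000, chamber slides, McCoy's 5A with 10% FCS) grown 24 h, then given 2 mM mannitol for 2 h at 37 °C. Then either dark treatment or irradiation at 4.5 J/cm² (UVA-visible 320–800 nm, 750 W m⁻²). Exposure 3 h at 37 °C, then 5 μg/mL cytochalasin B for 24 h. Giemsa staining; binucleated cells scored for micronuclei at 1000×.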
# CHO-K1 [10] = assay: Clastogenic activity in CHOK1 cells assessed as induction of chromosomal mutation and misaggregation at 0.15 uM after 3 hrs of 4.5 J/cm'2 UV irradiation by micronucleus assay in presence of protective antioxidant mannitol treated 2 hrs before compound addition; type: functional, cell-based; conditions: Cricetulus griseus; procedure, shortened: as §3
SMILES,IC50 [1],IC50 (CHO [2]),Activity (CHO-K1 [3]),IC50 (CHO [4]),Activity (CHO-K1 [5]),IC50 [6],Activity (CHO-K1 [3]; Cricetulus griseus),Activity (CHO-K1 [5]; Cricetulus griseus),Ratio IC50 (CHO [7]),selectivity ratio [8],Activity (CHO-K1 [9]),Activity (CHO-K1 [10])
Nc1ccc2cc3ccc(N)cc3nc2c1 [PROFLAVINE],> 50 µM,1.1 µM,0.005 µM,0.52 µM,0.004 µM,> 50 µM,,,,,,
O=C(Nc1ccc2cc3ccc(NC(=O)c4ccco4)cc3nc2c1)c1ccco1,19.3 µM,2.5 µM,,16.4 µM,,34.1 µM,inactive,inactive,,,,
Nc1ccc(C(=O)Nc2ccc3cc4ccc(NC(=O)c5ccc(N)cc5)cc4nc3c2)cc1,> 50 µM,> 50 µM,,> 50 µM,0.13 µM,> 50 µM,inactive,,,,,
O=C(Nc1ccc2cc3ccc(NC(=O)c4ccccc4)cc3nc2c1)c1ccccc1,0.33 µM,23.8 µM,,0.26 µM,,> 50 µM,inactive,inactive,90,100,,
O=C(Nc1ccc2cc3ccc(NC(=O)c4ccc([N+](=O)[O-])cc4)cc3nc2c1)c1ccc([N+](=O)[O-])cc1,> 50 µM,40.2 µM,,> 50 µM,,> 50 µM,inactive,inactive,,,,
O=C(Nc1ccc2cc3ccc(NC(=O)c4cccc5ccccc45)cc3nc2c1)c1cccc2ccccc12,24.1 µM,42.3 µM,,0.32 µM,0.13 µM,> 50 µM,inactive,,130,,,
CC(=O)Nc1ccc2cc3ccc(NC(C)=O)cc3nc2c1,41.2 µM,> 50 µM,11.01 µM,37.2 µM,0.24 µM,> 50 µM,,,,,,
O=C(Nc1ccc2cc3ccc(NC(=O)c4cc(C(F)(F)F)cc(C(F)(F)F)c4)cc3nc2c1)c1cc(C(F)(F)F)cc(C(F)(F)F)c1,> 50 µM,> 50 µM,,> 50 µM,,> 50 µM,inactive,inactive,,,,
CCCC(=O)Nc1ccc2cc3ccc(NC(=O)CCC)cc3nc2c1,0.57 µM,38.9 µM,1.01 µM,1.34 µM,0.007 µM,> 50 µM,,,,100,Active,Active
O=C(Nc1ccc2cc3ccc(NC(=O)c4ccc(Cl)cc4)cc3nc2c1)c1ccc(Cl)cc1,5.4 µM,> 50 µM,2.38 µM,0.94 µM,0.12 µM,> 50 µM,,,,,,
CC(C)(C)C(=O)Nc1ccc2cc3ccc(NC(=O)C(C)(C)C)cc3nc2c1,4.69 µM,0.11 µM,,0.1 µM,,3.28 µM,inactive,inactive,,,,
O=C(Nc1ccc2cc3ccc(NC(=O)c4ccc(F)cc4)cc3nc2c1)c1ccc(F)cc1,> 50 µM,> 50 µM,,> 50 µM,1.81 µM,> 50 µM,inactive,,,,,
Cc1ccc(C(=O)Nc2ccc3cc4ccc(NC(=O)c5ccc(C)cc5)cc4nc3c2)cc1,4.04 µM,43.1 µM,2.11 µM,1.34 µM,0.02 µM,> 50 µM,,,,,,
COC(=O)Nc1ccc2cc3ccc(NC(=O)OC)cc3nc2c1,8.1 µM,15.8 µM,0.47 µM,3.8 µM,0.21 µM,> 50 µM,,,,,,
CCC(=O)Nc1ccc2cc3ccc(NC(=O)CC)cc3nc2c1,2.4 µM,> 50 µM,1.15 µM,2.9 µM,0.03 µM,> 50 µM,,,,,,
O=C(Nc1ccc2cc3ccc(NC(=O)c4ccc(Cl)c(Cl)c4)cc3nc2c1)c1ccc(Cl)c(Cl)c1,> 50 µM,> 50 µM,,> 50 µM,,> 50 µM,inactive,inactive,,,,
CC(C)(C)OC(=O)Nc1ccc2cc3ccc(NC(=O)OC(C)(C)C)cc3nc2c1,0.14 µM,6.1 µM,,0.12 µM,,> 50 µM,inactive,inactive,,100,,
N#Cc1ccc(C(=O)Nc2ccc3cc4ccc(NC(=O)c5ccc(C#N)cc5)cc4nc3c2)cc1,33.5 µM,> 50 µM,,3.46 µM,0.06 µM,> 50 µM,inactive,,,,,
COc1ccc(C(=O)Nc2ccc3cc4ccc(NC(=O)c5ccc(OC)cc5)cc4nc3c2)cc1,> 50 µM,45.2 µM,,43.4 µM,,> 50 µM,inactive,inactive,,,,
